G6PDH CS – L. mesenteroides G6PDH inhibitors, counter-screen for G6PDH-coupled screening assays, biochemical, Leuconostoc mesenteroides enzyme. glucose-6-phosphate dehydrogenase [Leuconostoc mesenteroides]. Purified L. mesenteroides G6PDH, diaphorase/resazurin coupled fluorescence, 45 min. inhibition, % at 5 µM. hit rate 0.12% among 200,000; in the data active means inhibition above about 50%
PMI act hi M6P – human PMI activators, high substrate, primary screen, biochemical, fluorescence intensity, near-saturating mannose 6-phosphate | activation factor at 20 µM | Mannose-6-phosphate isomerase (Homo sapiens), P34949 | hit rate 0.34% among 190,000 | coupled PMI enzyme assay, resazurin fluorescence, 20 min; stronger effect = higher value; 1 = untreated enzyme, 0 = substrate-free blank;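 active means activation factor of 2 or more at 20 µM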
Target sequence (P34949 whole entry, looked up): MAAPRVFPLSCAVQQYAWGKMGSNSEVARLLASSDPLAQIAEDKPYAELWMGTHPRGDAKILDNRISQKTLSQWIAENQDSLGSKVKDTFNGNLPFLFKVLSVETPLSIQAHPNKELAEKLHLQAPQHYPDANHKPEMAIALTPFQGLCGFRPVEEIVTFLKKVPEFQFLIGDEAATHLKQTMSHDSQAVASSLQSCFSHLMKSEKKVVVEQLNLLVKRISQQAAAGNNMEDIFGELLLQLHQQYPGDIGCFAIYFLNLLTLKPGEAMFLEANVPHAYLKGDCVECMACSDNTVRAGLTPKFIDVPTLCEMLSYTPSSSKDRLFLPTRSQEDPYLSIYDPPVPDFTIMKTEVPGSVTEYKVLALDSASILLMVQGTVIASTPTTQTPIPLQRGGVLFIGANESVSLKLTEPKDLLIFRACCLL
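Material: human phosphomannose isomerase with PGI, G6PDH, diaphorase coupling enzymes. Quantity: 15 ng/mL PMI. Medium: HEPES pH 7.4 buffer with MgCl2 and Tween-20. Reagent: Near-saturating mannose-6-phosphate, 1.0 mM. Compound: 20 µM single dose. Times: enzyme reaction with compound 20 min at room temperature. Detection: resorufin fluorescence at Ex 544/Em 590 nm.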
Diaph act CS – compounds boosting diaphorase resazurin reduction – biochemical, uHTS, resorufin fluorescence, counter-screen for diaphorase-coupled primary assays, primary screen | Diaphorase/resazurin coupled assay, 16 min; stronger effect = higher value; 1 = vehicle wells, 0 = NADH-free wells | activation factor at 20 µM | hit rate 0.005% among 190,000;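 active means diaphorase activity raised at least twofold by the compound at 20 µM; inactive means activation factor below 2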
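test system = bacterial diaphorase enzyme (C. kluyveri) | quantity = enzyme 0.07 U/mL final | reagent = NADH substrate 0.114 mM plus resazurin dye 0.1 mM, final | incubation = 16 min enzyme reaction, ambient temperature | buffer or medium = HEPES pH 7.4 buffer with MgCl2 and Tween 20 | signal = fluorescence of resorufin, 544 nm excitation, 590 nm emission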
PMI activator – activators of human PMI, primary screen, biochemical, fluorescence intensity, near-Km mannose 6-phosphate; purified human PMI, coupled resazurin fluorescence, 20 min; stronger effect = higher value; 1 = vehicle control, 0 substrate-free wells; activation factor at 20 µM; AID 1214, 2008; hit rate 0.005% among 190,000; Mannose-6-phosphate isomerase (Homo sapiens), P34949;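 active means activation factor of 2 or more at 20 µM, relative to plate controls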
TbHK1 inh – Trypanosoma brucei hexokinase 1 inhibitors, primary screen, biochemical, G6PDH-coupled NADH absorbance, MLSCN library; hexokinase 1 [Trypanosoma brucei]; recombinant TbHK1, G6PDH-coupled NADH A340; inhibition, % at 10 µM; hit rate 0.11% among 220,000;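 active means inhibition of 50% or more in the single-dose primary screen; inactive means inhibition below 50%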
Diaph inh CS – diaphorase inhibitors and chemical oxidizers, primary screen, counter-screen for diaphorase-coupled primary assays, biochemical, uHTS, resorufin fluorescence; AID 1217, 2008; inhibition, % at 20 µM; diaphorase resazurin-to-resorufin fluorescence, NADH, 16 min; bacterial (C. kluyveri) enzyme, not human; hit rate 0.69% among 190,000;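 active means primary screen inhibition at 20 µM above a set limit, cut at about 50% in these data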;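 further: plate controls were DMSO with full reaction for no effect and wells lacking NADH for full effect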
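Test system: diaphorase enzyme from Clostridium kluyveri; amount: diaphorase at 0.14 U/mL in enzyme working solution; detection: fluorescence of resorufin formed from resazurin, Ex 544/Em 590 nm; times: reaction incubation of 16 min at room temperature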
Numbers without * were called inactive; · = not tested or not shown. An excerpt weighted towards active compounds, which were near 1.1% of everything screened.

SMILES | G6PDH CS | PMI act hi M6P | Diaph act CS | PMI activator | TbHK1 inh | Diaph inh CS
COc1ccc(CN2CCCC(C(=O)c3sccc3C)C2)cc1O (stereo unspecified) | 12 | 1 | 0.9 | 1 | 9 | 6
CC(C)Sc1nnc(OC(=O)N(C)C)n1-c1ccccc1 | · | · | · | · | 1 | ·
CC(=O)CC(c1ccccc1[N+](=O)[O-])c1c(O)c2ccccc2oc1=O (stereo unspecified) | · | · | · | · | -30 | ·
Cc1nc2nc(SCC(=O)N3CCC4(CC3)OCCO4)nn2c(C)c1Cc1ccccc1 | 0 | 1 | 1 | 1.1 | -7 | -1
Oc1ccccc1/C=N/NP(=S)(c1ccccc1)c1ccccc1 | 2 | 0.9 | 1 | 0.9 | 7 | 4
C=C1N2CCC(CC2)C1(O)c1ccc(C)cc1 (stereo unspecified) | 2 | 2.1* | 0.9 | 1.6 | -9 | 7
Oc1ccc(/C=N/NP(=S)(c2ccccc2)c2ccccc2)cc1O | 15 | 0.4 | 0.4 | 0.4 | -15 | 58*
O=C1NC(=O)C2(Cc3ccccc3N3CCCC32)C(=O)N1c1ccc(Cl)cc1 (stereo unspecified) | 12 | 1.6 | 1 | 1.6 | 1 | 1
O=C1NC(=O)[C@]2(Cc3ccccc3N3CCN(c4ccccc4)CC32)C(=O)N1Cc1ccccc1 (stereo partly specified) | 5 | 2.1* | 0.8 | 1.6 | 6 | 19
C=C1N2CCC(CC2)C1(O)c1ccc(C)c(C)c1 (stereo unspecified) | -7 | 1 | 0.9 | 1.1 | 0 | 11
CN1CCC2(CC1)C(C#N)=C(N)NC(S)=C2C#N | 9 | 0.6 | 1 | 0.9 | 1 | -3
CN[C@@H]1C[C@@H](c2ccc(Cl)c(Cl)c2)c2ccccc21 | 9 | 1 | 0.3 | 0.9 | · | 72*
O=c1[nH]c(=S)n(C2CC2)c(O)c1C=Nc1cccc(C(F)(F)F)c1 | 10 | 1.5 | 1.1 | 1.3 | -8 | -12
CC(=O)c1ccc2c(c1)C1C(Cl)C(Sc3ccccc3[N+](=O)[O-])CC1C(C(=O)O)N2 (stereo unspecified) | -14 | 1.5 | 0.3 | 1.1 | -10 | 66*
CC1CN2c3ccc([N+](=O)[O-])cc3CC3(C(=O)N(C)C(=O)N(C)C3=O)C2C(C)O1 (stereo unspecified) | · | · | · | · | -19 | ·
CC(=O)c1c(C)n(C2CCCCC2)c2ccc(O)cc12 | 9 | 0.8 | 0.5 | 0.9 | 3 | 50*
CCOC(=O)c1ccc(N2C(=O)CC(N3CC=C(c4ccc(F)cc4)CC3)C2=O)cc1 (stereo unspecified) | -7 | 2* | 1 | 1.6 | -11 | 3
O=C1NC(=O)[C@]2(Cc3ccccc3N3CCN(c4ccccc4)CC32)C(=O)N1c1ccccc1 (stereo partly specified) | 4 | 2.1* | 0.9 | 1.7 | -10 | 14
CN1C(=O)NC(=O)[C@]2(Cc3ccccc3N3CCN(c4ccccc4)CC32)C1=O (stereo partly specified) | 0 | 2.1* | 0.9 | 1.7 | 4 | 11
O=C(c1ccc(Cl)cc1)C1CCCN(Cc2ccc3nonc3c2)C1 (stereo unspecified) | 8 | 0.9 | 0.9 | 0.9 | 1 | 8
Cc1cc(NC(=O)CCl)on1 | 4 | 1 | 1 | 1.2 | -4 | -4
CCn1c(NN=O)nc2ccccc21 | 6 | 1.1 | 1 | 1 | -7 | 4
O=C(O)c1cccc2c1NC(C(=O)O)C1CC(Sc3ccccc3[N+](=O)[O-])C(Cl)C21 (stereo unspecified) | 1 | 1.3 | 0.1 | 1.2 | -2 | 93*

Assay outcomes (PubChem)
